Drawing on ChEMBL document CHEMBL4311937, “Repositioning Salirasib as a new antimalarial agent” (Medchemcomm, 2019), this text covers IC50, selectivity ratio and Activity for 27 compounds.

The source made the active and inactive calls. No cut-off for these calls is given here.

For data set [1], the system named is Plasmodium falciparum. Kind of data set: Antimalarial activity against synchronized ring stage Plasmodium falciparum 3D7 transfected with nano-luciferase assessed as parasite growth inhibition after 72 hrs by Nano-Glo luciferase assay. In kind it is functional, organism-based. The following applies: 3D7, 72 h. An outline of the steps: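 Assays started at 1% ring stage and 2% hematocrit, with serial RPMI dilutions from 20 mM ethanol stocks. Cultures were lysed with an equal volume of 0.02% saponin buffer containing Nano-Glo substrate, and luminescence was read for 30 s. IC50 was fitted by variable-slope nonlinear regression; 3 experiments ×3 technical replicates.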

Data set [2] can be described thus: Selectivity index, ratio of IC50 for African green monkey Vero cells to IC50 for synchronized ring stage Plasmodium falciparum 3D7 transfected with nano-luciferase. The format is toxicity. To be noted: read-out: Ratio IC50.
In data set [3] the test system is Erythrocyte. Kind of data set: Hemolytic activity in erythrocytes (unknown origin) at 200 uM. The format is ADME, cell-based.
Data set [4] has as its system Vero. The data set can be described thus: Cytotoxicity against African green monkey Vero cells after 72 hrs by MTT assay. To be noted: Chlorocebus sabaeus. The format is cell-based. An outline of the steps: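 Vero cells in DMEM with 10% FBS and penicillin/streptomycin, 37 °C, 5% CO₂, seeded at 3000 cells/well. Compounds came from 27 or 25 mM DMSO stocks diluted in medium, with matching DMSO controls. After 72 h, cells got 0.5 mg/mL MTT for 4 h at 37 °C; formazan was dissolved in DMSO and absorbance read at 562 nm.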

For data set [5], the system named is Plasmodium falciparum. The data set can be described thus: Antimalarial activity against synchronized ring stage Plasmodium falciparum 3D7 transfected with nano-luciferase assessed as parasite growth inhibition at 200 uM after 72 hrs by Nano-Glo luciferase assay. The format is functional, organism-based.
Data set [6] deals with Erythrocyte. Kind of data set: Hemolytic activity in erythrocytes (unknown origin) at 100 uM. The format is ADME, cell-based.
The subject of data set [7] is Plasmodium falciparum. The data set can be described thus: Antimalarial activity against synchronized ring stage Plasmodium falciparum 3D7 transfected with nano-luciferase assessed as parasite growth inhibition after 48 hrs by Nano-Glo luciferase assay. The format is functional, organism-based. The following applies: 3D7, 48 h. An outline of the steps:
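nLuc-exporting transfected 3D7 rings were sorbitol-synchronized and cultured in RPMI-1640/0.5% Albumax I under 5% CO₂/5% O₂/90% N₂. Assays started at 1% ring stage and 2% hematocrit, with serial RPMI dilutions from 20 mM ethanol stocks. Cultures were lysed with an equal volume of 0.02% saponin buffer containing Nano-Glo substrate, and luminescence was read for 30 s. IC50 was fitted by variable-slope nonlinear regression; 3 experiments ×3 technical replicates.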

Data set [8] has as its system Plasmodium falciparum. Kind of data set: Antimalarial activity against synchronized ring stage Plasmodium falciparum 3D7 assessed as parasite growth inhibition measured after 24 to 96 hrs. The format is functional, organism-based. The following applies: in the assay text read “24 to 72 hrs” for “24 to 96 hrs”. Summed up:
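Sorbitol-synchronized 3D7 rings grown in RPMI-1640 with 0.5% Albumax I under 5% CO₂/5% O₂/90% N₂. Started at 1% ring stage, 2% hematocrit, with serial dilutions in RPMI from 20 mM ethanol stocks, plus ethanol solvent controls. Followed up to 72 h. Growth was read by SYBR Green I lysis-buffer staining (485/520 nm) and confirmed by Giemsa smears. IC50 came from variable-slope nonlinear regression; 3 experiments ×3 technical replicates.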

Take `C/C(=C\Cn1cc(CSc2ccccc2C(=O)O)nn1)CCCC(C)CCCC(C)CCCC(C)C` (centres undefined): the IC50 in data set [1] is 9.75 µM; in data set [4], 34 µM. Further, the selectivity ratio in data set [2] came to 3.67. The figures for the Activity result in data set [3] and in data set [6] were “Toxic” and “Non-Toxic”, respectively. Further, in data set [5], the outcome was Active.

With `C[C@H]1[C@H](OC(=O)CCC(=O)O)O[C@@H]2O[C@@]3(C)CC[C@H]4[C@H](C)CC[C@@H]1[C@@]24OO3` [ARTESUNATE], in data set [7], the 50% inhibitory concentration (IC50) fell in the range of 1.64 to 1.74 nM.

Take `O=C(O)c1ccccc1SCc1cn(C2CCCCC2)nn1`: the IC50 in data set [1] is above 200 µM. The result in data set [5] was Active.

Take `CCOC(=O)CCn1cc(CSc2ccccc2C(=O)O)nn1`: in data set [1], the 50% inhibitory concentration (IC50) was above 200 µM. Further, the outcome in data set [5] was Active.

As to `CCCCCCCCCCn1cc(CSc2ccccc2C(=O)O)nn1`, the IC50 in data set [1] is above 200 µM. In addition, in data set [5], the outcome was Active.

With `CC(C)=CCC/C(C)=C/CSc1ccccc1C(=O)O`, the IC50 in data set [1] was above 200 µM. The outcome in data set [5] was Active.

On to `CCCCCCCCCCSc1ccccc1C(=O)O`, for which, in data set [1], the half-maximal inhibitory concentration (IC50) is above 200 µM. In addition, the result in data set [5] was Active.

In the case of `O=C(O)c1ccccc1SC1CCCCC1`, the IC50 in data set [1] was above 200 µM. Besides, the result in data set [5] was Active.

With `CC(C)=CCC/C(C)=C/CC/C(C)=C/Cn1cc(CSc2ccccc2C(=O)O)nn1`, the half-maximal inhibitory concentration (IC50) is 26 µM in data set [1] and above 200 µM in data set [4]. Besides, the selectivity ratio in data set [2] was above 7.7. For the same compound, the result in data set [5] was Active.

As to `CC(C)=CCSc1ccccc1C(=O)O`, in data set [1], the IC50 is above 200 µM. For the same compound, the result in data set [5] was Active.

Take `C/C(=C\CSc1ccccc1C(=O)O)CCCC(C)CCCC(C)CCCC(C)C` (centres undefined): the IC50 in data set [1] was found to be 13.4 µM; in data set [4], 52 µM. The selectivity ratio in data set [2] is 3.87. Moreover, the outcome in data set [5] was Active.

Turning to `CCCCCCCCCCCCCn1cc(CSc2ccccc2C(=O)O)nn1`, the IC50 in data set [1] was 19.8 µM; in data set [4], 59 µM. Besides, in data set [2], the selectivity ratio was 2.99. In addition, the outcome in data set [5] was Active.

As for `CCCCCCCCCCCCCCCCn1cc(CSc2ccccc2C(=O)O)nn1`, the figures for the IC50 in data set [1] and in data set [4] were 14.4 µM and 27 µM, respectively. Further, in data set [2], the selectivity ratio turned out to be 1.86. In addition, the results for the Activity entry in data set [3] and in data set [6] were “Toxic” and “Non-Toxic”, respectively. For the same compound, in data set [5], the outcome was Active.

As for `CCCCCCCCn1cc(CSc2ccccc2C(=O)O)nn1`, the IC50 in data set [1] was above 200 µM. Besides, the outcome in data set [5] was Active.

`O=C(O)c1ccccc1SC/C=C/c1ccccc1`: in data set [1], the IC50 was above 200 µM. The outcome in data set [5] was Active.

As to `CC(C)=CCC/C(C)=C/Cn1cc(CSc2ccccc2C(=O)O)nn1`, the IC50 in data set [1] was above 200 µM. The result in data set [5] was Active.

Consider `CC(C)=CCC/C(C)=C/CC/C(C)=C/CSc1ccccc1C(=O)O` [SALIRASIB], for which the figures for the IC50 in data set [1], in data set [4] and in data set [8] were 20.3 µM, 210 µM and 14 µM, respectively. Besides, the selectivity ratio in data set [2] was 10.3. In addition, the outcome in data set [5] was Active.

Turning to `CCCCCCCCSc1ccccc1C(=O)O`, the IC50 in data set [1] was above 200 µM. Further, the result in data set [5] was Active.

For the compound `O=C(O)c1ccccc1SCc1cn(CCc2ccccc2)nn1`, the 50% inhibitory concentration (IC50) in data set [1] is above 200 µM. Further, in data set [5], the result was Active.

Consider `O=C(O)c1ccccc1SCc1cn(Cc2ccccc2)nn1`, for which, in data set [1], the IC50 is above 200 µM. Further, the result in data set [5] was Active.

On to `O=C(O)c1ccccc1SCc1cn(C/C=C/c2ccccc2)nn1`, for which the IC50 in data set [1] is 65.3 µM; in data set [4] it was above 200 µM. Further, the selectivity ratio in data set [2] was above 3.06. The outcome in data set [5] was Active.

Regarding `CCOC(=O)CCSc1ccccc1C(=O)O`, the IC50 in data set [1] is above 200 µM. The result in data set [5] was Active.

For `C#CCSc1ccccc1C(=O)O`, the IC50 in data set [1] is above 200 µM. For the same compound, the outcome in data set [5] was Active.

Take `CCOC(=O)Cn1cc(CSc2ccccc2C(=O)O)nn1`: the IC50 in data set [1] is above 200 µM. Besides, in data set [5], the result was Active.

Regarding `O=C(O)c1ccccc1SCc1cn(Cc2ccc3ccccc3c2)nn1`, the IC50 in data set [1] amounted to 20.5 µM; in data set [4], 143 µM. In data set [2], the selectivity ratio was found to be 6.95. For the same compound, the outcome in data set [5] was Active.

`O=C(O)c1ccccc1SCc1cn(CCCc2ccccc2)nn1`: in data set [1], the IC50 was above 200 µM. For the same compound, in data set [5], the outcome was Active.

With `CC(C)=CCn1cc(CSc2ccccc2C(=O)O)nn1`, the IC50 in data set [1] is above 200 µM. The outcome in data set [5] was Active.
